Data: PubChem BioAssay
The source made the active and inactive calls.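 Rule for the calls, unless noted: active = viability loss from added drug above about 55%, and viability with drug at most 40%, in both replicates (limit read from the data, passing the limit was not always enough); inconclusive = both conditions met in only one replicate; inactive = neither replicate meets both conditions.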

Columns and labels:
[1] = Her2 expression decrease, cell viability multiplex – SKBR3 breast tumor cells, AlphaScreen, ATP viability, primary screen (AID 461;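 active = Her2 level under about 52% in both replicate screens, with viability over 70% of control, limit read from the data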;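 for Her2 level: lower value means less Her2 protein in the cells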;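 for viability: percent of carrier control wells set as 100% viability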); details: SKBR3 Her2 protein level, 18-24 h, measured here: SKBR3 viability, ATP luminescence, at 10 µM
[2] = molecular target: Receptor tyrosine-protein kinase erbB-2 (Homo sapiens) (UniProt P04626); assay: as above; details: 18-24 h, at 10 µM, stronger effect = lower value
[3] = reduced viability of SK-BR-3 breast cancer cells – cell-based, 24 h, human, pilot screen (AID 572;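 active = viability at or below 10% of carrier control in both of two separate runs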;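 note: compound exposure lasted between 18 and 24 h rather than exactly 24 h; 100% = carrier-treated control wells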); details: SK-BR-3 viability, CellTiter-Glo luminescence, at 10 µM, stronger effect = lower value
[4] = HUVEC growth inhibition – cell-based, human, primary screen (AID 575;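 active = viability at or below 30% in both replicate assays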;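 note: 100% = median of untreated cell wells with 0.1% DMSO on each plate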); details: HUVEC proliferation, CellTiter-Glo luminescence, 72 h; at 10 µM; stronger effect = lower value
How it was run: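 Test system: primary human umbilical vein endothelial cells; medium: endothelial basal medium with 2% FBS plus growth supplements; dosing: 10 µM compound only; times: 72 h treatment at 37 °C; signal: CTG luminescence; read-out: % viability relative to median vehicle-well signal on each plate; control set: vehicle and MePR control wells; plate: 384-well, collagen-coated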

[5] = H69AR cell proliferation blockers – human, duplicate replicates, primary screen (AID 580;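 active = viability at or under a set limit in both replicates, limit being median viability minus 3 SD, cut at about 48% in these data, passing the limit was not always enough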;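 note: 100% = mean luminescence of untreated wells and 0% = no signal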); details: H69AR lung tumor cells viability, ATP luminescence, 72 h; at 10 µM; stronger effect = lower value
[6] = MRP1 drug-resistance reversers in H69AR cells – cell-based, doxorubicin co-treatment, pilot screen (AID 601); details: CellTiter-Glo, 72 h, at 10 µM; for differential viability (reversal): stronger effect = higher value
[7] = yeast transport mutant growth inhibition pilot in 384-well plates, post-Golgi transport modulator project (AID 636; in the data active = inhibition above about 31%); details: absorbance 615 nm, about 18 h, stronger effect = higher value
[8] = growth suppression of yeast trafficking mutant, preliminary HTS, modulators of trafficking downstream of Golgi apparatus project, 1536-format plate, OD 615 nm (AID 637; in the data active = inhibition above about 30%); details: yeast transport mutant growth, absorbance 615 nm, 18 h; stronger effect = higher value
[9] = H69AR cells + 2 uM doxorubicin, measured here: viability with 2 uM doxorubicin, stronger effect = lower value
[10] = H69AR cells, compound alone cytotoxicity

Chain of Receptor tyrosine-protein kinase erbB-2 (Homo sapiens) (P04626 whole entry, looked up): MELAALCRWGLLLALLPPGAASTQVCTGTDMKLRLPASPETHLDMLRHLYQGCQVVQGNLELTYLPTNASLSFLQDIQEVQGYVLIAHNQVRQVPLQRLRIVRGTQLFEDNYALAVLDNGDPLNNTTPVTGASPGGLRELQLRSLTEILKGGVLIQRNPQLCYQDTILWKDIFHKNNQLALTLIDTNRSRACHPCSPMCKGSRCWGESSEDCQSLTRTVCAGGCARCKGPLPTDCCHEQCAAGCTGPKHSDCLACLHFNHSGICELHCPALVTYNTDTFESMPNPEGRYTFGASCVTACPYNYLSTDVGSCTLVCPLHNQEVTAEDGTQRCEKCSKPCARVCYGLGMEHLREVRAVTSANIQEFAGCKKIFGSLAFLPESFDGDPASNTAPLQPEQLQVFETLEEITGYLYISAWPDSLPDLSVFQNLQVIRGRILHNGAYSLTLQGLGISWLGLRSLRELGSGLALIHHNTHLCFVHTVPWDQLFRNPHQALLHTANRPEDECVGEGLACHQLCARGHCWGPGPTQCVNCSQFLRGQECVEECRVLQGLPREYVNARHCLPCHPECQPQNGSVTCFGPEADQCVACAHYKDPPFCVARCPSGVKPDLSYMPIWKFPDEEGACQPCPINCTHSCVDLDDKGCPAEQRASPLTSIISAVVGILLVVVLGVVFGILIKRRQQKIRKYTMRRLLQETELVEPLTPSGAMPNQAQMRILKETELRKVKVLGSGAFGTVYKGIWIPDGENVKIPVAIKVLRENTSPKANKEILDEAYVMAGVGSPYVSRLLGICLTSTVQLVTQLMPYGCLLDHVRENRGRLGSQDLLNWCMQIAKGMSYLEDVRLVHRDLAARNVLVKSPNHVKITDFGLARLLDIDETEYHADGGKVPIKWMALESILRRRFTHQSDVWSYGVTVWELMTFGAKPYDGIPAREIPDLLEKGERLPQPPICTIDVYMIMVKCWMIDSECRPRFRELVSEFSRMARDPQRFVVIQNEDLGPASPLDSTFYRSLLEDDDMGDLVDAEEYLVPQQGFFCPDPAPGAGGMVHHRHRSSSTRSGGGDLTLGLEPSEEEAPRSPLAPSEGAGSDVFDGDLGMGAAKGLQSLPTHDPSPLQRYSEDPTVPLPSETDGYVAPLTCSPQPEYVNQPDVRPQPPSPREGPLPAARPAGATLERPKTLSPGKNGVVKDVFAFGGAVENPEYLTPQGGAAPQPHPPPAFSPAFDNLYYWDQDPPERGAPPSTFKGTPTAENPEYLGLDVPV

| SMILES | viability [1] [%] | Her2 level [2] | viability [3] | viability [4] | viability [5] | differential viability (reversal) ([6]; H69AR cells + 2 uM doxorubicin) | viability [6, 9] [%] | viability [6, 10] [%] | inhibition [7] | inhibition [8] |
| --- | --- | --- | --- | --- | --- | --- | --- | --- | --- | --- |
| CCCCc1ccc(NC(=O)COCC)cc1 | 110 | 94% (inactive) | 110% (inactive) | 92.1% (inactive) | 93.1% (inactive) | 7.21% (inactive) | 85.9 | 93.1 | -2.63% (inactive) | 5.08% (inactive) |
| CCN(CC)C(=O)C1CCC(CNS(=O)(=O)c2cccc3cccnc23)CC1 (stereo not given) | 92 | 97% (inactive) | 92% (inactive) | 89.9% (inactive) | 99.2% (inactive) | 2.08% (inactive) | 97.1 | 99.2 | -1.87% (inactive) | -2.3% (inactive) |
| COc1ccc(-c2c3c(=O)n(C)c(=O)n(C)c3cn2-c2cccc(OC)c2)cc1 | 105 | 97% (inactive) | 105% (inactive) | 95.9% (inactive) | 89.7% (inactive) | -3.48% (inactive) | 93.2 | 89.7 | 0.39% (inactive) | -6.03% (inactive) |
| Cc1ccc(-c2nnc(SCC(=O)N3CC(C)CC(C)C3)o2)cc1C (stereo not given) | 97 | 106% (inactive) | 97% (inactive) | 71.4% (inactive) | 90.7% (inactive) | -2.04% (inactive) | 92.7 | 90.7 | -2.13% (inactive) | -4.75% (inactive) |
| CCOC(=O)c1sc(NC(=O)COC(=O)Cn2cnc3ccccc32)c(C(=O)OCC)c1C | 96 | 78% (inactive) | 96% (inactive) | 68.4% (inactive) | 71.2% (inactive) | -8.35% (inactive) | 79.6 | 71.2 | -0.26% (inactive) | -4.44% (inactive) |
| CCC(C)(C)NC(=O)CN(C(=O)c1snc(C(N)=O)c1N)c1ccc2c(c1)OCO2 | 104 | 94% (inactive) | 104% (inactive) | 110% (inactive) | 110% (inactive) | 7.68% (inactive) | 102 | 110 | -4.93% (inactive) | -1.27% (inactive) |
| Cc1ccc(-c2nnc(SC(C)C#N)n2N)cc1 (stereo not given) | 108 | 83% (inactive) | 108% (inactive) | 88.5% (inactive) | 92.3% (inactive) | 9.2% (inactive) | 83.1 | 92.3 | -5.68% (inactive) | 4.44% (inactive) |
| CN1C(=O)C(O)(CC(=O)c2ccc3c(c2)OCO3)c2ccccc21 (stereo not given) | 99.5 | 90.5% (inactive) | 99.5% (inactive) | 84.7% (inactive) | 82.5% (inactive) | 9.22% (inactive) | 73.3 | 82.5 | 0.52% (inactive) | -0.83% (inactive) |
| CC(=O)Nc1ccc(-c2nn[nH]n2)cc1Cl | 87 | 89% (inactive) | 87% (inactive) | 104% (inactive) | 104% (inactive) | 8.39% (inactive) | 95.6 | 104 | -1.6% (inactive) | -2.9% (inactive) |
| OCc1nc2ccccc2n1CCCOc1ccccc1 | 80.5 | 102% (inactive) | 80.5% (inactive) | 90.6% (inactive) | 103% (inactive) | 16.7% (inactive) | 85.9 | 103 | -0.13% (inactive) | -0.83% (inactive) |
| COCCNC(=O)c1ccc(CS(=O)(=O)c2ccc(OC)cc2)o1 | 97 | 121% (inactive) | 97% (inactive) | 87% (inactive) | 109% (inactive) | 15.8% (inactive) | 93.5 | 109 | -1.03% (inactive) | 2.67% (inactive) |
| CC(C)(C)c1ccc(O)c(N)c1 | 86 | 93.5% (inactive) | 86% (inactive) | 106% (inactive) | 94.2% (inactive) | -0.85% (inactive) | 95.1 | 94.2 | -5.21% (inactive) | -3.33% (inactive) |
| COc1cc(N=c2ssnc2Cl)cc(OC)c1 | 84.5 | 111% (inactive) | 84.5% (inactive) | 78% (inactive) | 3.23% (active) | -1.38% (inactive) | 4.61 | 3.23 | -5% (inactive) | 0.48% (inactive) |
| O=c1c[n+]([O-])c2ccccc2n1OCc1ccccn1 | 94 | 89.5% (inactive) | 94% (inactive) | 94.7% (inactive) | 105% (inactive) | 12.1% (inactive) | 92.7 | 105 | -2.11% (inactive) | -4.29% (inactive) |
| CCOc1ccccc1N1CCN(c2nc3ccccc3nc2C(C#N)C(=O)OC)CC1 (stereo not given) | 74 | 78% (inactive) | 74% (inactive) | 71.7% (inactive) | 83.9% (inactive) | -4.64% (inactive) | 88.5 | 83.9 | 1.45% (inactive) | -2.1% (inactive) |
| O=C(Cn1cnc2c(nnn2-c2ccc(F)cc2)c1=O)NCc1ccco1 | 97 | 74% (inactive) | 97% (inactive) | 97.1% (inactive) | 84.8% (inactive) | -0.975% (inactive) | 85.7 | 84.8 | -0.39% (inactive) | -2.73% (inactive) |
